Measurements pooled from the literature.
Lines come from different studies, so protocols differ.
MAOA: Amine oxidase [flavin-containing] A (MAOA, Homo sapiens, UniProt P21397)
MAL12: Alpha-glucosidase MAL12 (MAL12, Saccharomyces cerevisiae S288c, UniProt P53341)
ADRA1A: Alpha-1A adrenergic receptor (ADRA1A, Homo sapiens, UniProt P35348)
FABP1: Fatty acid-binding protein, liver (FABP1, Homo sapiens, UniProt P07148)

SMILES | target | assay | setting | measurement | value
CC[C@H](C)[C@H](NC(=O)[C@H](C)NC(=O)[C@H](CCC(=O)O)NC(=O)[C@H](Cc1c[nH]cn1)NC(=O)[C@H](CC(C)C)NC(=O)[C@@H](NC(=O)[C@H](Cc1ccccc1)NC(=O)[C@H](CO)NC(=O)[C@@H](NC(=O)[C@H](CC(C)C)NC(=O)[C@H](CC(=O)O)NC(=O)[C@H](CC(C)C)NC(=O)[C@@H]1CCCN1)[C@@H](C)O)C(C)C)C(=O)O | MAOA | enzyme activity, inhibitor, fluorescence | – | IC50 | 73 µM
CCc1ccc(N2C(=O)/C(=C3/C(=O)N(C)c4ccc(Cl)cc43)NC2=S)cc1 | MAL12 | enzyme activity, inhibitor, absorbance | – | IC50 | 128 µM
CCOC(=O)c1ccc(OC(=O)CCCCCN=C(N)N)cc1 | Kallikrein-7 (KLK7, Homo sapiens, UniProt P49862) | enzyme activity, inhibitor | – | IC50 | 15.6 µM
COc1cc2c3c(c1OC)-c1c(OC)ccc(Br)c1CC3N(C)CC2 (stereo not shown) | ADRA1A | cell-free assay, radioligand | – | Ki | 0.016 µM
O=S(=O)(O)C(F)(F)C(F)(F)C(F)(F)C(F)(F)C(F)(F)C(F)(F)F | FABP1 | ligand displacement, fluorescence | – | Kd | 11.2 µM
CC[C@H](C)[C@H](N)C(=O)N1CCC[C@H]1C(=O)N1CCC[C@H]1C(=O)NCC(=O)N[C@H](C(=O)N1CCC[C@H]1C(=O)N[C@@H](Cc1ccc(O)cc1)C(=O)O)C(C)C | MAOA | enzyme activity, inhibitor, fluorescence | – | IC50 | 829 µM
O=P(Oc1ccccc1)(Oc1ccccc1)C(NCc1cncc2ccccc12)c1ccc(O)cc1 (stereo not shown) | sn-1-specific diacylglycerol lipase ABHD11 (ABHD11, Homo sapiens, UniProt Q8NFV4) | enzyme activity, inhibitor | lysate | IC50 | 1.9 µM
O=C(Nc1ccc([N+](=O)[O-])cc1Cl)c1cc(Cl)ccc1O | FABP1 | ligand displacement, fluorescence | – | Kd | 9.69 µM
CN1C(=S)N(c2ccccc2)C(=O)/C1=C1/C(=O)N(C)c2ccc(Cl)cc21 | MAL12 | enzyme activity, inhibitor, absorbance | – | IC50 | 157 µM
COc1cc2c(cc1OC)CN(CCc1ccc(NC(=O)c3cccc4c(=O)c5cccc(OC)c5[nH]c34)cc1)CC2 | ADRA1A | cell-free assay | – | Ki | 0.183 µM
COc1cc2c3c(c1OC)-c1c(OC)ccc(Cl)c1CC3N(C)CC2 (racemic) | ADRA1A | cell-free assay, radioligand | – | Ki | 0.023 µM
Cc1cc(SC2=C(O)C[C@@](CCc3ccc(N)cc3)(C(C)C)OC2=O)c(C(C)(C)C)cc1CO | FABP1 | ligand displacement, fluorescence | – | Kd | 1.68 µM
COc1cc(O)cc(/C=C/c2ccc(O)cc2)c1 | MAL12 | enzyme activity, inhibitor, absorbance | pH 6.8 | IC50 | 11.7 µM
